Experimental data published in PMC10239344 (ChemMedChem, 2023).
Like-named read-outs stand apart in the source and are kept apart here.

Legend:
[1] = target: T1, K. pneumoniae LpxH (KpLpxH) (Klebsiella pneumoniae subsp. pneumoniae, UniProt A6T5R0); conditions: cited from earlier work; for Percentage Activity of KpLpxH (vi/v0) / Percentage Inhibition of KpLpxH: 0.1 μM inhibitor, previously reported
T1 sequence (A6T5R0 1-240): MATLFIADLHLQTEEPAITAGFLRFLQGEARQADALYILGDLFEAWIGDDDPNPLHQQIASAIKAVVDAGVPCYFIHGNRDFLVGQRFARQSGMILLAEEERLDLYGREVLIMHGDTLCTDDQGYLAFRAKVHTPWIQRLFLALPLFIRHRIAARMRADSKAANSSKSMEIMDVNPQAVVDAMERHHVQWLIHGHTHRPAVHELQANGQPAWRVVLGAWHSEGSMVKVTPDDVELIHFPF

[2] = target: T1, K. pneumoniae LpxH (KpLpxH); assay: LpxE-coupled malachite green LpxH activity assay; type: biochemical
In short: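 Enzyme/inhibitor and substrate mixes were preincubated 10 min at 37 °C, then combined (final 100 μM UDP-DAGn, 10 ng/mL enzyme). Aliquots were EDTA-quenched, then A. aeolicus LpxE 5 μg/mL was added for 30 min at 37 °C. Formic acid stop; malachite green A620. Triplicates; activity normalized to DMSO control; IC50 fit converted to competitive KI.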

Row | SMILES | Percentage Activity of KpLpxH (vi/v0) [1] | Percentage Inhibition of KpLpxH [1] | Percentage Activity of KpLpxH (vi/v0) ([1]; listed as 2 (JH-LPH-33)) | IC50 ([1]; read-out: IC50 of KpLpxH inhibition, reported value) | Ki ([1]; read-out: KI for KpLpxH, reported value) | Percentage Inhibition of KpLpxH ([2]; 0.1 μM inhibitor) | Ki ([2]; read-out: KI for KpLpxH, from IC50, competitive binding mode, KM 68.1 μM)
1 | CC(=O)N1CCc2cc(S(=O)(=O)N3CCN(c4cccc(C(F)(F)F)c4)CC3)ccc21 [Compound 1] | 78^[16] % | 22^[16] % |  |  |  |  | 
2 | CC(=O)N1CCc2cc(S(=O)(=O)N3CCN(c4cc(Cl)cc(C(F)(F)F)c4)CC3)ccc21 [Compound 2] | 21% | 79^[16] % | 21^[16] % | 26 nM | 10 nM |  | 
3 | O=C(CCCCCNC(=O)Nc1ccc(S(=O)(=O)N2CCN(c3cc(Cl)cc(C(F)(F)F)c3)CC2)cc1)NO [Compound 13] |  |  |  |  |  | 97% | 3.1 nM
